Measured values gathered from unrelated publications.
Observed: cell growth or viability

The GI50 of `CN(C)CCNC(=O)c1ccc(-c2nc3ccc4[nH]ncc4c3c3c2CCCC3)c(F)c1` is reported as 2.15 µM (U-937; 72 h).
`CCCCCCCCCCCCCCCCCCOCC(COP(=O)([O-])OCC[N+](C)(C)C)OC` (stereo not shown) gave an inhibition of 6.1% (NCI-H226; SRB; 10 µM).
For `COc1cccc2c1C(=O)c1c(O)c3c(c(O)c1C2=O)C[C@@](O)(C(=O)CO)C[C@@H]3O[C@H]1C[C@H](N)[C@H](O)[C@H](C)O1`, the IC50 was 0.86 µM (HuCC-A1; MTT; 48 h).
`CN(C)CCNC(=O)c1ccc(-c2nc3ccc4[nH]ncc4c3c3c2CCCC3)cc1` has a GI50 of 0.658 µM (U-937; 72 h).
`CCCCCCCCCCCCCCCCCCOc1ccc(CC(=O)OCC[N+](C)(C)C)cc1` gave an inhibition of 4.87% (NCI-H226; SRB; 10 µM).
For `CC1=CC(=O)c2ccccc2C1=O`, the IC50 was 23 µM (HuCC-A1; MTT).
For `COc1cccc2c1cc1c3c(cc4c(c32)OCO4)C(=O)N1C`, the IC50 was 26 µM (HuCC-A1; MTT; 75 h).
The GI50 of `CC(C)(C)c1cc(NC(=O)Nc2ccc(-c3cn4c(n3)sc3cc(OCCN5CCOCC5)ccc34)cc2)no1` is reported as > 10 µM (ML-2; 72 h).
For `Nc1ccccc1NC(=O)c1ccc(Cn2cnc3c(Nc4ccc(Cl)cc4)ncnc32)cc1`, the IC50 was 0.92 µM (U-937; MTT; 72 h).
`Cc1nc(Nc2ncc(C(=O)Nc3c(C)cccc3Cl)s2)cc(N2CC[C@H](O)C2)n1` has an inhibition of 8% (SU-DHL-8; ATP luminescence; 10 µM, 72 h).
With `CCc1nc(C(N)=O)c(Nc2ccc(N3CCC(N4CCN(C)CC4)CC3)c(OC)c2)nc1NC1CCOCC1` the GI50 was 4.39 µM (U-937; 72 h).
`COc1ccc(Nc2ncnc3c2ncn3Cc2ccc(C(=O)Nc3ccccc3N)cc2)cc1` has an IC50 of 22.8 µM (U-937; MTT; 72 h).
With `CCCCCCCCCCCCCCCCCCOc1ccccc1CC(=O)OCC[N+]1(C)CCCCC1` the inhibition was 71.9% (NCI-H226; SRB; 10 µM).
`Cc1n[nH]c2ccc3nc(-c4ccc(C(=O)NCCN(C)C)cc4)c4c(c3c12)CCCC4` has a GI50 of 0.429 µM (ML-2; 72 h).
`C=C1C[C@@]23CC[C@H]4[C@@](C)(CCC[C@@]4(C)C(=O)O)[C@@H]2CC[C@@H]1C3` gave an IC50 of 108 µM (HuCC-A1; MTT; 75 h).
`COc1ccc(Nc2ncnc3c2ncn3Cc2ccc(C(=O)NO)cc2)cc1` gave an IC50 of 1.23 µM (U-937; MTT; 72 h).
The IC50 of `COc1cccc2c1C(=O)c1c(O)c3c(c(O)c1C2=O)C[C@@](O)(C(=O)CO)C[C@@H]3O[C@H]1C[C@H](N)[C@H](O)[C@H](C)O1` is reported as 0.0117 µM (MINO; 96 h).
`CN(C)CCNC(=O)c1ccc(-c2nc3ccc4[nH]ncc4c3c3c2CCCCC3)cc1` has a GI50 of 0.698 µM (ML-2; 72 h).
`CCCCCCCCCCCCCCCCCCOc1ccc(CC(=O)OCC[N+](CC)(CC)CC)cc1` gave an inhibition of 16.1% (NCI-H226; SRB; 10 µM).
With `Cc1n[nH]c2ccc3nc(-c4ccc(C(=O)NCCN(C)C)cc4)c4c(c3c12)CCCCC4` the GI50 was 1.07 µM (ML-2; 72 h).
`CCCCCCCCCCCCCCCCCCOc1cccc(CC(=O)OCCC[N+](C)(C)C)c1` has an inhibition of 15% (NCI-H226; SRB; 10 µM).
The IC50 of `CN1C(=O)C(=O)c2cc3c(c4c2c1cc1ccccc14)OCO3` is reported as 44.4 µM (HuCC-A1; MTT; 75 h).
The inhibition of `CCCCCCCCCCCCCCCCCCOc1cccc(CC(=O)OCC[N+]2(C)CCCC2)c1` is reported as 14.6% (NCI-H226; SRB; 10 µM).
For `CN1CCC(NC2CCc3[nH]c4c(C(N)=O)ccc(-c5ccccc5Cl)c4c3C2)CC1` (stereo not shown), the IC50 was 0.0273 µM (MINO; 96 h).
For `CCCCCCCCCCCCCCCCCCOc1ccccc1CC(=O)OCCC[N+](C)(C)C`, the inhibition was 22% (NCI-H226; SRB; 10 µM).
`O=C(NO)c1ccc(Cn2cnc3c(Nc4ccc(F)c(Cl)c4)ncnc32)cc1` gave an IC50 of 2.94 µM (U-937; MTT; 72 h).
The inhibition of `CCCCCCCCCCCCCCCCCCOc1ccc(CC(=O)OCCC[N+](C)(C)C)cc1` is reported as 22.1% (NCI-H226; SRB; 10 µM).
With `Cc1n[nH]c2ccc3nc(-c4ccc(C(=O)NCCN(C)C)cc4F)c4c(c3c12)CCCC4` the GI50 was 0.183 µM (U-937; 72 h).
